Measurements taken from paper PMC5489371 (Leukemia & lymphoma, 2017).

Experiments:
[1] = test system: patients treated with single agent panobinostat; details: cited from earlier work
[2] = test system: MM cell lines (U266, H929, RPMI 8226, ARH-77, and IM-9); details: MM cell lines and primary MM cells; cited from earlier work
[3] = test system: patients with relapsed lymphoma; assay: Response assessment, lymphoma patients; assay type: in vivo, human
In short: (§1)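 Open-label, single-centre, first-in-human 3+3 dose-escalation trial. Adults with relapsed or refractory CLL, Hodgkin or non-Hodgkin lymphoma (WHO 2008) or MM (IMWG criteria) had to have had at least one prior therapy; MM patients had prior immunomodulatory agent and proteasome inhibitor. Test compound was given orally Mon/Wed/Fri for three weeks of each 28-day cycle at 20, 40, 50 or 70 mg, until unacceptable toxicity or progression.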

soluble CD44 (sCD44) = assay: ELISA for soluble CD44 in serum of MM patients; assay type: in vivo, human
In short: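 Serum from relapsed multiple myeloma patients was collected at baseline before dosing and on cycle 1 day 15. Soluble human CD44 was measured by ELISA following the kit manufacturer's protocol. Patients took the oral HDAC inhibitor Monday, Wednesday and Friday for three weeks, then one week off, in 28-day cycles.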

[4] = test system: patients with relapsed hematologic malignancies; assay: Phase 1 dose escalation trial of single-agent AR-42: safety and tolerability; assay type: in vivo, human
QTc measurement = assay type: in vivo, human
[5] = Pharmacokinetic analysis of AR-42 in patient plasma; assay type: in vivo, human
[6] = test system: patients with relapsed hematologic malignancies; assay: Response assessment, all 27 patients; assay type: in vivo, human; details: 95% CI: 53.7 – 88.8
In short: as §1

[7] = test system: patients with relapsed MM; assay: Response assessment, multiple myeloma patients; assay type: in vivo, human
In short: as §1

[8] = between the 20 and 40 mg dose levels
[9] = between the 40 and 50 mg dose levels

## Cc1[nH]c2ccccc2c1CCNCc1ccc(/C=C/C(=O)NO)cc1 [panobinostat]
[1]
  patients with fatigue: 47.4%

## AR-42
[2]
  potency in comparison to vorinostat: four- to seven-fold more potent
[3]; ongoing
  duration of disease control, one patient with mantle cell lymphoma: 27 months
[3]; ten patients
  best response in patients with relapsed lymphoma: stable disease
Soluble CD44 (sCD44); 10 MM patients, 95% CI: 3.19–32.72, paired t-test, p=0.0022
  reduction of sCD44, mean difference: 17.95
Soluble CD44 (sCD44); baseline vs cycle 1 day 15
  MM patients with decreased sCD44 levels: nine
Soluble CD44 (sCD44); cycle 1 day 15
  MM patients in whom CD44 decreased more than 20% by day 15: four
[4]; in vivo
  dose-limiting toxicities (DLTs): no DLTs were evident
  grade 3 or 4 fatigue: no patient suffered grade 3 or 4 fatigue
  patients requiring hospitalization: seven
  patients requiring temporary holds of study treatment: seven
  patients with SAEs possibly, probably, or likely related to AR-42: five
  patients with neutropenia (grade 1 – 3): 11 patients
  patients with neutropenia (grade 1 – 4): 12 patients
[4]; oral, three times weekly (M-W-F) for three weeks of a 28-day cycle
  maximum tolerated dose (MTD): 40 mg
QTc measurement; all 27 patients, not associated with cardiac events or dose reductions
  QTc prolongation, highest grade: ≤ 1 grade
QTc measurement; all patients, range 10 – 60, standard deviation 14.5
  mean maximum QTc change: 27.4
[5]; 20 mg oral, day 19, plasma
  peak concentration (geometric mean, %CV): 0.335 (65.6) μM
[5]; 20 mg oral, day one, plasma
  peak concentration (geometric mean, %CV): 0.383 (56.2) μM
[5]; 40 mg oral, day 19, plasma
  peak concentration (geometric mean, %CV): 0.830 (27.9) μM
[5]; 40 mg oral, day one, plasma
  peak concentration (geometric mean, %CV): 0.794 (23.8) μM
[5]; 50 mg oral, day one, plasma
  peak concentration (geometric mean, %CV): 1.60 (37.5) μM
[5]; [8]
  fold increase in mean day one AUC0-∞: 1.9 fold
  fold increase in mean day one Cmax: 2.1 fold
[5]; [9]
  fold increase in mean day one AUC0-∞: 1.7 fold
  fold increase in mean day one Cmax: 2.0 fold
[6]
  patients with stable disease for between 1 and 3 cycles: 20 of 27
[7]; MM patient ID 1, 20 mg (1a)
  Cycles of Treatment: 1 cycles
[7]; MM patient ID 4, 40 mg (2a)
  Cycles of Treatment: 3 cycles
[7]; MM patient ID 5, 40 mg (2a)
  Cycles of Treatment: 18 cycles
[7]; MM patient ID 6, 40 mg (2a)
  Cycles of Treatment: 3 cycles
[7]; MM patient ID 7, 40 mg (1b)
  Cycles of Treatment: 3 cycles
[7]; MM patient ID 8, 40 mg (1b)
  Cycles of Treatment: 1 cycles
[7]; MM patient ID 10, 50 mg (2b)
  Cycles of Treatment: 1 cycles
[7]; MM patient ID 11, 50 mg (2b)
  Cycles of Treatment: 1 cycles
[7]; MM patient ID 12, 50 mg (2b)
  Cycles of Treatment: 1 cycles
[7]; MM patient ID 13, 50 mg (2b)
  Cycles of Treatment: 3 cycles
[7]; MM patient ID 17, 70 mg (3b)
  Cycles of Treatment: 5 cycles
[7]; MM patient ID 20, 40 mg (4b)
  Cycles of Treatment: 2 cycles
[7]; MM patient ID 21, 40 mg (4b)
  Cycles of Treatment: 1 cycles
[7]; MM patient ID 22, 40 mg (4b)
  Cycles of Treatment: 2 cycles
[7]; MM patient ID 25, 40 mg (4b)
  Cycles of Treatment: 2 cycles
[7]; MM patient ID 26, 40 mg (4b)
  Cycles of Treatment: 1 cycles
[7]; MM patient ID 27, 40 mg (4b)
  Cycles of Treatment: 3 cycles
[7]; human, in vivo
  duration of disease control, one patient with MM: 19 months
[7]; of 17 MM patients
  MM patients who progressed during the first cycle: four
